Assay outcomes as filed in PubChem.
CHO parental Ca: signal in parental CHO cells, OX1R antagonist counter-screen; parental CHO-K1, ATP-induced calcium, Fluo-8 fluorescence; inhibition, % at 5.6 µM; 330,000 compounds, 0.63% hits;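 active = inhibition above that plate's mean sample inhibition plus 3 SD, cut at about 26% in these data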;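 note: 0% = ATP-challenged DMSO wells and 100% = DMSO wells without ATP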
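material = parental CHO cells | also added = ATP as calcium-mobilizing challenge | dosing = single point at 5.6 µM | detection = intracellular calcium via Fluo-8 no-wash fluorescent dye | read-out = % inhibition | benchmarks = low control ATP plus DMSO, high control DMSO only | repeats = one well per compound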
TAAR1 antagonist: human TAAR1 antagonism | CHO RD-HGA16 TAAR1, Fluo-8 calcium fluorescence, antagonist | inhibition, % at 3 µM | 360,000 compounds, 1.5% hits | AID 624466;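 active = inhibition above a per-plate cutoff, the mean inhibition of test compounds on that plate plus 3 SD, cut at about 49% in these data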;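 note: 0% = DMSO plus EC80 beta-PEA response and 100% = DMSO alone without agonist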
Target sequence (Q96RJ0 whole entry, looked up): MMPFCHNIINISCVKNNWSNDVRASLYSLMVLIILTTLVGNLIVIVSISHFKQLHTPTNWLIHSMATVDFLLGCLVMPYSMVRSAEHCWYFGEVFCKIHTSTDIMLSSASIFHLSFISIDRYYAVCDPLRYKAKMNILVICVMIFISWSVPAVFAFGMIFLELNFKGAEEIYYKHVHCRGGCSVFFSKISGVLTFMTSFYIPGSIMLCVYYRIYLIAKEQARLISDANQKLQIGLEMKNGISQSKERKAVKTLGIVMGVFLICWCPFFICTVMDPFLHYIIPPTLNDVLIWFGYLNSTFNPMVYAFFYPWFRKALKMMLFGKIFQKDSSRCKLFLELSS
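Material: RD-HGA16 CHO cells with stable hTAAR1 and Gα16; Dosing: single nominal final test compound concentration of 3 µM; Schedule: seeding 17-24 h prior, 75-min 37 °C, 30-min RT dye loading; Detection: kinetic Fluo-8 calcium fluorescence measurement; Measure: % inhibition from peak post-agonist over basal fluorescence ratio; Benchmarks: vehicle and agonist controls.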
OX1R antag-1: human HCRTR1 antagonism | CHO/OX1R cells, Fluo-8 calcium fluorescence, orexin A | inhibition, % at 5 µM | 330,000 compounds, 0.43% hits | AID 434989;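 active = inhibition above its plate's threshold, mean inhibition of all tested compounds on the plate plus 3 SD, cut at about 37% in these data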;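 note: 0% = orexin A challenge wells and 100% = SB-334867-A antagonist wells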
GPR7 antagonist: blocks human GPR7 receptor signaling; P48145; GPR7-expressing cells, fluorescence antagonist assay; inhibition, % at 4.4 µM; 290,000 compounds, 1.1% hits; AID 1861; in the data active = inhibition above about 16%, passing the limit was not always enough;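 note: cells stimulated with the agonist NPW; 0% = agonist with vehicle and 100% = vehicle without agonist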
OX1R antag-2: blocks the human orexin 1 receptor. O43613. OX1R-expressing cells, FRET antagonist read-out. inhibition, % at 6.6 µM. 330,000 compounds, 1.8% hits. AID 485270; in the data active = inhibition mostly above about 38%, no sharp cut-off; inactive = mostly below about 40%;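 note: 0% = agonist challenge alone and 100% = reference antagonist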
TAAR1 ag: agonists of human TAAR1; Q96RJ0; CHO RD-HGA16 TAAR1, Fluo-8 calcium fluorescence; vehicle wells 0%, saturating PEA agonist 100%; activation, % at 3 µM; 360,000 compounds, 0.99% hits; AID 624467;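 active = activation above the mean activation of all test compounds in the run plus 3 SD, cut at about 38% in these data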
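Benchmarks: low control DMSO, high control PEA (EC100); System: CHO RD-HGA16 cells carrying human TAAR1 plus Gα16; Detection: Fluo-8 fluorescence, 5 s baseline then 140 s kinetic read; Schedule: 17-24 h plating, Fluo-8 75 min 37 °C, 30 min RT; Read-out basis: % activation from peak over basal fluorescence ratio, DMSO-to-PEA scaled.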
nonsel antag count: counter-screen for TAAR1 antagonists: nonselective antagonists; shares compounds with TAAR1 antagonist; counterscreen cell line, calcium fluorescence, antagonist mode; inhibition, % at 3 µM; 2,400 compounds, 77% hits; AID 651780; in the data active = inhibition above about 22%;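 note: CHO-Ga16 host cells stimulated with ATP at an EC80 level; 0% = agonist EC80 plus vehicle and 100% = vehicle without agonist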
TAAR1 antag conf: confirmation of human TAAR1 antagonists. shares compounds with TAAR1 antagonist. TAAR1-expressing cells, fluorescence antagonist read-out. inhibition, % at 3 µM. 2,400 compounds, 40% hits. AID 651785; in the data active = inhibition above about 49%;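 note: CHO-Ga16 host cells challenged with agonist PEA near its EC80; 0% = agonist at EC80 plus vehicle and 100% = vehicle with no agonist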
Ga16 nonsel ag: counter-screen for TAAR1 antagonists: nonselective Ga16 agonists | shares compounds with TAAR1 antagonist | Ga16-expressing cells, calcium fluorescence, agonist counterscreen | activation, % at 3 µM | 2,400 compounds, 18% hits | AID 651953; in the data active = activation above about 12%;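 note: 0% = vehicle wells and 100% = saturating stimulus response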
TAAR1 ag counter: counter-screen for human TAAR1 antagonists: TAAR1 agonists; shares compounds with TAAR1 antagonist; hTAAR1 cell line, fluorescence activation, agonist mode; activation, % at 3 µM; 2,400 compounds, 2% hits; AID 651955; in the data active = activation above about 37%;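 note: CHO cells stably expressing TAAR1 with calcium dye readout; 0% = DMSO vehicle and 100% = full agonist response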
Starred values were filed as active, the others as inactive; nt = not tested or not shown. Rows were chosen to be rich in hits. Some 4.6% of all compounds tested hit in one or more screens of this group.

SMILES | CHO parental Ca | TAAR1 antagonist | OX1R antag-1 | GPR7 antagonist | OX1R antag-2 | TAAR1 ag | nonsel antag count | TAAR1 antag conf | Ga16 nonsel ag | TAAR1 ag counter
CCOc1ccc2ncc(S(=O)(=O)c3ccc(C)cc3)c(N3CCC4(CC3)OCCO4)c2c1 | -12.2 | 63.2* | -13.1 | -15.2 | 27.7 | 7.6 | 20.3 | 45.5 | 4.1 | 0.4
COCCCNC(=O)/C(C#N)=C/c1c(N2CCN(c3cccc(Cl)c3)CC2)nc2c(C)cccn2c1=O | -33.1 | 31.8 | -32.8 | -8.6 | 8.4 | 4.5 | nt | nt | nt | nt
CCC(C)Sc1nnc(NC(=O)c2ccco2)s1 (stereo not given) | -0.9 | -1.9 | -7.8 | -7.8 | 3.7 | 3.3 | nt | nt | nt | nt
COc1ccc(C(CNC(=O)C(Cc2ccccc2)NC(N)=O)N(C)C)cc1 (stereo not given) | -4.0 | 103.2* | -18.5 | -12.6 | 1.1 | -3.6 | 5.8 | -2.1 | 0.9 | 1.8
Cc1ccccc1C(=O)c1cccn1CC(=O)NCCCN1CCCCC1 | 9.9 | -11.5 | -10.5 | -12.4 | 9.4 | 0.7 | nt | nt | nt | nt
Cc1ccc(-c2ccc(/C=C3\C(=O)ON=C3c3ccccc3)o2)c([N+](=O)[O-])c1 | -7.4 | 64.6* | 3.3 | -4.0 | 22.1 | 21.0 | 77.9* | 80.7* | 23.9* | 27.7
O=C1c2ccccc2C(Nc2ccc3c(c2)OCCO3)N1Cc1ccc2c(c1)OCO2 (stereo not given) | -1.5 | 63.1* | -7.7 | 9.2 | 17.8 | 0.0 | 15.6 | 29.3 | 7.1 | 14.9
CCOC(=O)c1ccc(-c2ccc(/C=N/NC(=O)CN(c3ccccc3Br)S(C)(=O)=O)o2)cc1 | -0.9 | 56.8* | -11.3 | -7.8 | 10.1 | 4.5 | 28.9* | 33.2 | 8.0 | 12.1
COc1ccc(-c2cc(-c3nnc(COC(=O)C4CC4C)o3)c3ccccc3n2)cc1OC (stereo not given) | -15.6 | 65.3* | -24.7 | -8.9 | 20.4 | 10.8 | 21.3 | 41.5 | 5.2 | 1.2
O=C(Nc1ccc2cn[nH]c2c1)c1c(Cl)cccc1Cl | -5.7 | 1.0 | 7.9 | 4.8 | 10.2 | 0.8 | nt | nt | nt | nt
CC1(C(=O)NS(=O)(=O)c2ccccc2C(F)(F)F)CCN1C(=O)CCc1cccs1 (stereo not given) | nt | -25.4 | nt | nt | nt | 2.9 | nt | nt | nt | nt
CCCCc1c(-c2ccccc2F)ncn1CCc1ccccc1OC | nt | 60.2* | nt | nt | nt | 20.4 | 37.9* | 72.1* | 17.8* | 63.1*
O=S(=O)(NCc1ccc(Cl)cc1)c1ccc(Br)cc1C1CC[C@@H](O)C1 (stereo not given in full) | nt | 4.7 | nt | nt | nt | 3.4 | nt | nt | nt | nt
O=C(COC(=O)CSc1ccccc1)NNC(=O)c1ccc([N+](=O)[O-])cc1 | -5.3 | -1.7 | -9.7 | -8.5 | 47.1 | 0.4 | nt | nt | nt | nt
CC(=O)n1cc([C@H]2C=C(C(=O)N3CCN(Cc4ccccc4)CC3)O[C@@H](OCc3ccc(CO)cc3)C2)c2ccccc21 | -22.0 | 69.4* | -6.1 | -13.9 | 13.1 | 26.6 | 34.5* | 46.0 | 9.0 | 8.9
O=C(Nc1ccccc1)Nc1ccc2c(c1)CCC2 | nt | -6.8 | nt | -1.6 | nt | 1.6 | nt | nt | nt | nt
CSc1nsc(SC)c1C(=O)N1CCN(S(=O)(=O)c2ccc(C)cc2)C1C (stereo not given) | -32.5 | 46.8 | -39.4 | -0.6 | 29.8 | 8.6 | nt | nt | nt | nt
COc1ccc(CN(C)S(=O)(=O)c2nnc(NC(=O)c3ccccc3)s2)cc1OC | -9.1 | -39.4 | -8.2 | -14.5 | 21.9 | 2.7 | nt | nt | nt | nt
COc1cc(C(C(=O)NC2CCCC2)N(Cc2ccco2)C(=O)c2snc(C(N)=O)c2N)cc(OC)c1OC (stereo not given) | -20.1 | 16.1 | -27.9 | -13.9 | 23.1 | 10.1 | nt | nt | nt | nt
Cc1ccc(-n2nc(-c3ccc(OC(F)(F)F)cc3)cc2N)cc1C | -8.3 | -15.1 | 5.5 | -9.4 | 4.6 | -1.0 | nt | nt | nt | nt
CC(=O)N1N=C(c2cccc(O)c2)CC1c1cccs1 (stereo not given) | nt | 70.6* | nt | -4.0 | nt | 16.5 | 18.2 | 43.9 | 7.2 | 12.1
C=CCC[C@@H](Cc1ccc(F)cc1)C(=O)OC[C@H](C)NC(=O)[C@H](CC=C)CC(=O)N(CCO)Cc1ccccc1 | -8.3 | 71.4* | 31.3 | nt | 13.9 | 15.1 | 27.0* | 40.3 | 4.8 | 2.1
COCCCNC(=O)/C(C#N)=C/c1c(N2CCN(c3ccccc3)CC2)nc2c(C)cccn2c1=O | -26.6 | 50.5* | -8.4 | -9.5 | 23.9 | 11.1 | 19.3 | 36.3 | 6.5 | 6.1
